Source: ChEMBL document CHEMBL3797125, “Discovery of GluN2A-Selective NMDA Receptor Positive Allosteric Modulators (PAMs): Tuning Deactivation Kinetics via Structure-Based Design” (J Med Chem, 2016)
Activity calls are given as the source filed them. The calls are words filed in the database; no cut-off is given here.

Assays:
[1] = biological target: T1, Glutamate NMDA receptor; GRIN1/GRIN2A (Homo sapiens, UniProt Q05586+Q12879); assay: Positive allosteric modulation of GluN1/GluN2A NMDAR (unknown origin) expressed in Dox-inducible cells at 125 uM measured every 5 mins by BD calcium indicator dye based-fluorescence analysis in presence of glutamate/glycine; format: cell-based
Procedure, shortened: (§1)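 GluN2A-containing NMDAR cell line, harvested, seeded, doxycycline 2 µg/mL overnight with 500 µM ketamine for protection, then washed and loaded with calcium dye for 50 min. Compound added at 2x concentration in 2x EC30 Glu (EC30 set daily from Glu dose-response); saturating Gly throughout; fluorescence recorded over 5 min.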

[2] = biological target: T1, Glutamate NMDA receptor; GRIN1/GRIN2A; assay: Positive allosteric modulation of GluN1/GluN2A NMDAR (unknown origin) expressed in Dox-inducible cells measured every 5 mins by BD calcium indicator dye based-fluorescence analysis in presence of glutamate/glycine; format: cell-based; procedure, shortened: as §1
Glutamate receptor 2 [3] = biological target: T2, Glutamate receptor 2 (Homo sapiens, UniProt P42262); assay: Positive allosteric modulation of human GluA2 AMPAR flop isomer expressed in Dox-inducible cells measured every 5 mins by BD calcium indicator dye based-fluorescence analysis in presence of glutamate; format: cell-based
T2 sequence (P42262 whole entry): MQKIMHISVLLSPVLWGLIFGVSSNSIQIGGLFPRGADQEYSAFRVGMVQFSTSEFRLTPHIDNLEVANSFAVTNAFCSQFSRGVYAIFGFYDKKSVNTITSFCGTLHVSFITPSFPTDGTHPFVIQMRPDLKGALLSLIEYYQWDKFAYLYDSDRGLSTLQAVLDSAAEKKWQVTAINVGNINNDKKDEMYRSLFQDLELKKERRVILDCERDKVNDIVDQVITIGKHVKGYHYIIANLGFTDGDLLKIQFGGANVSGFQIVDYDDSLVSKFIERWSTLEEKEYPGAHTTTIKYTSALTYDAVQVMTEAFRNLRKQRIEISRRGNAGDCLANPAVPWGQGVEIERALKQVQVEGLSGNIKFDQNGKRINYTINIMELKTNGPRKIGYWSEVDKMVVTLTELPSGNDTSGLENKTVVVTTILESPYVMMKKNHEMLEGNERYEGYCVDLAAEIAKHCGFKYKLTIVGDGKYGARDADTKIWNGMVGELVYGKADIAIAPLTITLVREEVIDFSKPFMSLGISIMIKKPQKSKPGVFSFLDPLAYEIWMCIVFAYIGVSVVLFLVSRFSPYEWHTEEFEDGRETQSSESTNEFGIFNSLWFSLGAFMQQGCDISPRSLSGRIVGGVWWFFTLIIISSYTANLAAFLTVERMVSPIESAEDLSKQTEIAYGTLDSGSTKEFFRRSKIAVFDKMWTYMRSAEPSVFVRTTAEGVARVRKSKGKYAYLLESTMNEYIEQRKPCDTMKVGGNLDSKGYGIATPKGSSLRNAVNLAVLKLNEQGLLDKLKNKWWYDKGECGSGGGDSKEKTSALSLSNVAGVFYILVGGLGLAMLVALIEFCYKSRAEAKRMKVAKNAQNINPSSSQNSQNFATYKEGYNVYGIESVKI

Glutamate receptor 2 [4] = biological target: T2, Glutamate receptor 2; assay: Positive allosteric modulation of human GluA2 AMPAR flip isomer expressed in Dox-inducible cells at 125 uM measured every 5 mins by BD calcium indicator dye based-fluorescence analysis in presence of glutamate; format: cell-based
Homo sapiens [5] = species on record: Homo sapiens; assay: Selectivity ratio of EC50 for human GluA2 AMPAR flop isomer to EC50 for GluN1/GluN2A NMDAR (unknown origin) expressed in Dox-inducible cells; format: cell-based
Glutamate receptor 2 [6] = biological target: T2, Glutamate receptor 2; assay: Positive allosteric modulation of human GluA2 AMPAR flip isomer expressed in Dox-inducible cells measured every 5 mins by BD calcium indicator dye based-fluorescence analysis in presence of glutamate; format: cell-based
Glutamate receptor 2 [7] = biological target: T2, Glutamate receptor 2; assay: Positive allosteric modulation of human GluA2 AMPAR flop isomer expressed in Dox-inducible cells at 125 uM measured every 5 mins by BD calcium indicator dye based-fluorescence analysis in presence of glutamate; format: cell-based
[8] = biological target: Glutamate NMDA receptor; GRIN1/GRIN2B (Homo sapiens) (UniProt Q05586+Q13224); assay: Positive allosteric modulation of GluN1/GluN2B NMDAR (unknown origin) expressed in Dox-inducible cells at 125 uM measured every 5 mins by BD calcium indicator dye based-fluorescence analysis in presence of glutamate/glycine; format: cell-based
Procedure, shortened: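 Doxycycline-induced (2 µg/mL, overnight, 500 µM ketamine) GluN2B-containing NMDAR cells, loaded with calcium dye for 50 min; compound added at 2x in 2x EC30 Glu, with saturating Gly; fluorescence recorded over 5 min. Max potentiation at 125 µM reported where no EC50 obtained; 30% denotes baseline (EC30 Glu).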

[9] = Lipophilicity, logD of the compound at pH 7.4; format: physicochemical; conditions: buffer
human MDR1 (P-gp) = assay: Efflux ratio of permeability from basolateral to apical over apical to basolateral side in MDCK cells expressing human MDR1; format: ADME, cell-based, Canis lupus familiaris; conditions: dog
[10] = biological target: T1, Glutamate NMDA receptor; GRIN1/GRIN2A; assay: Positive allosteric modulation of GluN1/GluN2A NMDAR (unknown origin) expressed in CHO cells assessed as slowing of deactivation kinetics at 100 uM by whole-cell voltage clamp electrophysiological analysis; format: cell-based
Procedure, shortened: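 Automated patch clamp of CHO cells expressing GluN1/GluN2A; sealed in high Mg2+ buffer, recorded whole-cell in zero Mg2+. Preincubation with PAM at 100 µM (or DMSO) plus 100 µM glycine for several minutes, then rapid switch to 100 µM glutamate and back. Tau from monoexponential fit of current decay; fold deactivation = PAM tau / vehicle tau.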

[11] = Oral bioavailability in mouse at 10 mg/kg; format: ADME, organism-based; conditions: in vivo
[12] = biological target: Ionotropic glutamate receptor NMDA 1/2D (Homo sapiens, UniProt O15399+Q05586); assay: Positive allosteric modulation of GluN1/GluN2D NMDAR (unknown origin) expressed in Dox-inducible cells by BD calcium indicator dye based-fluorescence analysis in presence of glutamate/glycine
Sequence of Ionotropic glutamate receptor NMDA 1/2D (O15399 whole entry, other chains not shown): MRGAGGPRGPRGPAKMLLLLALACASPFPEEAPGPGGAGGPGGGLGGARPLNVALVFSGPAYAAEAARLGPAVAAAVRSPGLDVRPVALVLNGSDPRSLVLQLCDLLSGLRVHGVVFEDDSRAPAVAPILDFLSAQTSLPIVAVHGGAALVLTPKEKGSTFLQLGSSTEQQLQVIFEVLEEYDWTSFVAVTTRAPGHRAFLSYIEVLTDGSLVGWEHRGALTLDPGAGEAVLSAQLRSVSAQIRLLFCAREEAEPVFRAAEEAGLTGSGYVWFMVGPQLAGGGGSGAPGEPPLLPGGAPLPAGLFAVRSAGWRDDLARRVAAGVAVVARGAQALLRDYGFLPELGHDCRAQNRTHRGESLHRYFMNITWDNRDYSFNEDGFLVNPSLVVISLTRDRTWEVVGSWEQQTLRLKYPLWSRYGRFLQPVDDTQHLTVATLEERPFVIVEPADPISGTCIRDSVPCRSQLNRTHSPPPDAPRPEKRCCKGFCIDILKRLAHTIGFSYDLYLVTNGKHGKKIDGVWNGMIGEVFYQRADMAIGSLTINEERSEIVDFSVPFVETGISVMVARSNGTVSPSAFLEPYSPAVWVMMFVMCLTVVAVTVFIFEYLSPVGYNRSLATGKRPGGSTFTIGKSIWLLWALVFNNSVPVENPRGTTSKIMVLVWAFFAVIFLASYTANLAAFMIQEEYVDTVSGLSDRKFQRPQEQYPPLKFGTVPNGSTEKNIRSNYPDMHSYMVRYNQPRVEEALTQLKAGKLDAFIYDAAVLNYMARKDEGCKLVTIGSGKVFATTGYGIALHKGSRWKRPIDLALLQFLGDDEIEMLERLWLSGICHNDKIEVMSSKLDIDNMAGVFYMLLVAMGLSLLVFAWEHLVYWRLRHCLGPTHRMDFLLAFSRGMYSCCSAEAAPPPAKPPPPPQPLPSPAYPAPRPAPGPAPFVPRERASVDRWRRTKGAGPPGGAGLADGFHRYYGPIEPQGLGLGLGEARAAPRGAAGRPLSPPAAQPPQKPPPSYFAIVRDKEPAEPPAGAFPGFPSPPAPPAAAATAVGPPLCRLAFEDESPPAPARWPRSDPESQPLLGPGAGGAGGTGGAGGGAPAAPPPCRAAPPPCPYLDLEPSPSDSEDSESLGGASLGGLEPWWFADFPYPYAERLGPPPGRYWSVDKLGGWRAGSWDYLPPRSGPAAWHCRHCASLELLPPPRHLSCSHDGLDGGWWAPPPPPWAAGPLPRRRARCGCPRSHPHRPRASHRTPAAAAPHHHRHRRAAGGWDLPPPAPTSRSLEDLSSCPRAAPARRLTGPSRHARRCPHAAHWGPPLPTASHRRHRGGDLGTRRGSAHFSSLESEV

[13] = Protein binding in mouse brain; format: ADME, tissue-based; conditions: read-out: PB (converted)
[14] = Half life in mouse at 0.3 mg/kg, iv; format: ADME, organism-based; conditions: in vivo
[15] = Blood clearance in mouse at 0.3 mg/kg, iv; format: ADME, organism-based
Plasma = assay: Fraction unbound in mouse plasma at 10 mg/kg, po measured at 1 hr; format: ADME, organism-based; conditions: in vivo
[16] = Plasma protein binding in mouse; format: ADME, cell-free; conditions: read-out: PPB (converted)
[17] = biological target: Ionotropic glutamate receptor NMDA 1/2C (Homo sapiens, UniProt Q05586+Q14957); assay: Positive allosteric modulation of GluN1/GluN2C NMDAR (unknown origin) expressed in Dox-inducible cells by BD calcium indicator dye based-fluorescence analysis in presence of glutamate/glycine
Sequence of Ionotropic glutamate receptor NMDA 1/2C (Q14957 whole entry, other chains not shown): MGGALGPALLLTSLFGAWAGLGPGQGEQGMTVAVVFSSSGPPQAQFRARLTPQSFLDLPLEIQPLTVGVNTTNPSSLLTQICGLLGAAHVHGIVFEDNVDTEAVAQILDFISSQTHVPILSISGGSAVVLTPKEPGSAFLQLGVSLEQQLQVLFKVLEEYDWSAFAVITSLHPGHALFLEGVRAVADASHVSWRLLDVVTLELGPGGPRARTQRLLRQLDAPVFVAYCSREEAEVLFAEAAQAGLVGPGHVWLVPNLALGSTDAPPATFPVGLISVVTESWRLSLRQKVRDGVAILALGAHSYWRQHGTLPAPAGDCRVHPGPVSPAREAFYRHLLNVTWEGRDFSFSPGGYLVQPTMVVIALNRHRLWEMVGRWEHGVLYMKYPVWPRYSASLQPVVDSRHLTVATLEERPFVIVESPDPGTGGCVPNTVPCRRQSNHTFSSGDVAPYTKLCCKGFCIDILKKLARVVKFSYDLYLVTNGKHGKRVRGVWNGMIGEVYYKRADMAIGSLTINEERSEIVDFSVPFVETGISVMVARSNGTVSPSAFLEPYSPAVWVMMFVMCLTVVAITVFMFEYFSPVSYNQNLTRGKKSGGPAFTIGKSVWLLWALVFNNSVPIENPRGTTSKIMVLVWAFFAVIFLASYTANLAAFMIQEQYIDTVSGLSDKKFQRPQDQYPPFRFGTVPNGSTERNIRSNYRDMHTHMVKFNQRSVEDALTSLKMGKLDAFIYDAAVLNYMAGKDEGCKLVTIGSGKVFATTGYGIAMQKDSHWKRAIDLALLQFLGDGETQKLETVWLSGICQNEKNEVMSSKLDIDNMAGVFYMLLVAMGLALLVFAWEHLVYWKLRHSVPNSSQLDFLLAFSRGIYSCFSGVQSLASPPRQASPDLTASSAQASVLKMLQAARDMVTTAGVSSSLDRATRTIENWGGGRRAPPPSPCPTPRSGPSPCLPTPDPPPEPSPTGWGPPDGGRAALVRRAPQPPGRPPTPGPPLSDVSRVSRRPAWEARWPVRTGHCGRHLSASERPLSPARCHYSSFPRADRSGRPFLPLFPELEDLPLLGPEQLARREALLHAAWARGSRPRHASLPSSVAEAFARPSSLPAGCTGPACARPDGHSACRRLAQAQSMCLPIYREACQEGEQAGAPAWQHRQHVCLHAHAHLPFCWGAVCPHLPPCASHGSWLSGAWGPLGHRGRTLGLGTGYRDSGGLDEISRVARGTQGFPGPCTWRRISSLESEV

Homo sapiens [18] = species on record: Homo sapiens; assay: Selectivity ratio of EC50 for human GluA2 AMPAR flip isomer to EC50 for GluN1/GluN2A NMDAR (unknown origin) expressed in Dox-inducible cells; format: cell-based
[19] = biological target: T1, Glutamate NMDA receptor; GRIN1/GRIN2A; assay: Positive allosteric modulation of GluN1/GluN2A NMDAR (unknown origin) expressed in CHO cells assessed as slowing of deactivation kinetics at 10 uM by whole-cell voltage clamp electrophysiological analysis; format: cell-based

| SMILES | %max [1] | EC50 [2] | EC50 (Glutamate receptor 2 [3]) | %max (Glutamate receptor 2 [4]) | EC50 (Glutamate receptor 2 [6]) | %max (Glutamate receptor 2 [7]) | efflux ratio (human MDR1 (P-gp)) | other results |
| --- | --- | --- | --- | --- | --- | --- | --- | --- |
| C=C(C)c1c(C)sc2nc(CN(CC)c3ccc(F)cc3)cc(=O)n12 | 143% | 60 nM | 13 µM | 75% | 43.1 µM | 22% |  | Ratio EC50 (Homo sapiens [5]): > 100 |
| CCN(Cc1cc(=O)n2nc(C)sc2n1)c1ccc(F)cc1 | 150% | 900 nM | 0.83 µM | 92% | 3.3 µM | 99% | 1.4 | %max [8]: 48%; logD [9]: 2.9 |
| CCNC(=O)c1c(C)sc2nc(COc3ccc(F)cc3)cc(=O)n12 | 77% | 8500 nM |  | 11% |  | 15% | 2 | Activity [10]: inactive |
| CCCCc1nn2c(=O)cc(CN(CC)c3ccccc3)nc2s1 | 91% | 9340 nM | 23.7 µM | 51% | 35.2 µM | 71% |  | %max [8]: 40% |
| N#C[C@@H]1C[C@H]1c1c(C(F)(F)F)sc2nc(Cn3nc(C(F)(F)F)cc3Cl)cc(=O)n12 |  | 21 nM | 5.5 µM | 84% | 9.1 µM | 88% | 1.1 | bioavailability [11]: 24%; EC50 [12]: 6.2 µM; fraction unbound [13]: 0.014; half-life [14]: 240 min; clearance [15]: 26 mL/min/kg; Cp(f) (Plasma): 0.017 µM; fraction unbound [16]: 0.06; EC50 [17]: 7.4 µM |
| CCN(Cc1cc(=O)n2c(C(C)=O)c(C)sc2n1)c1ccc(F)cc1 | 173% | 88 nM | 9.4 µM | 13% |  | 55% | 1.1 | Ratio EC50 (Homo sapiens [5]): 100 |
| CCNC(=O)c1c(C)sc2nc(Cc3cccc(C(F)(F)F)c3F)cc(=O)n12 | 94% | 1200 nM | 29.4 µM | 9% | 28.3 µM | 20% | 1.8 |  |
| CCN(Cc1cc(=O)n2c(N3CCOCC3)c(C)sc2n1)c1ccc(F)cc1 | 69% | 2200 nM | 60.2 µM | 11% | 75.8 µM | 8% | 0.9 |  |
| Cc1sc2nc(Cn3nc(C(F)(F)F)cc3Cl)cc(=O)n2c1[C@@H]1C[C@H]1CO | 147% | 17.7 nM | 0.048 µM | 85% | 0.15 µM | 52% | 1.3 |  |
| CCN(Cc1cc(=O)n2nc(C)sc2n1)c1ccccc1 | 150% | 1900 nM | 2 µM | 84% | 7.5 µM | 95% |  | %max [8]: 35% |
| CCN(Cc1cc(=O)n2c(CCO)c(C)sc2n1)c1ccc(F)cc1 | 168% | 159 nM | 0.572 µM | 72% | 10.5 µM | 75% | 0.9 |  |
| Cc1sc2nc(COc3ccc(F)cc3)cc(=O)n2c1[C@@H]1C[C@H]1CO | 122% | 382 nM | 2.3 µM | 7% | 5.4 µM | 6% | 0.8 |  |
| CCNC(=O)c1c(C)sc2nc(Cn3nc(C(F)(F)F)cc3Cl)cc(=O)n12 | 120% | 436 nM | 73.2 µM | 8% | 37 µM | 16% | 11 | Ratio EC50 (Homo sapiens [18]): 100 |
| CCN(Cc1cc(=O)n2c([C@@H]3C[C@H]3CO)c(C)sc2n1)c1ccc(F)cc1 | 184% | 24.4 nM | 0.204 µM | 84% | 0.87 µM | 64% | 1.2 |  |
| O=c1cc(Cn2nc(C(F)(F)F)cc2Cl)nc2sc(C(F)(F)F)c([C@@H]3C[C@H]3CO)n12 | 144% | 73 nM | 2.5 µM | 66% | 36.1 µM | 41% | 1 |  |
| CCNC(=O)c1c(C)sc2nc(CN(CC)c3ccc(F)cc3)cc(=O)n12 | 184% | 93 nM |  | 10% |  | 28% | 5.1 | Activity [19]: Active |
